{"source": "ChEMBL document CHEMBL4038269", "about": "“Design, synthesis and evaluation of novel feruloyl-donepezil hybrids as potential multitarget drugs for the treatment of Alzheimer's disease” (Eur J Med Chem, 2017)", "key": {"SH-SY5Y [1]": {"test_system": "SH-SY5Y", "assay": "Neuroprotective activity in human SH-SY5Y cells assessed as reduction in amyloid beta (1 to 42)-induced reactive oxygen species formation at 20 uM after 3 hrs by DHE probe based fluorescence microscopic method", "format": "functional, cell-based", "outline": "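SH-SY5Y cells on 8-well slides (1x10^4/well, 24 h) treated 3 h with compound (20 µM) and Aβ1-42 oligomers (10 µM) at 37 °C. Stained with dihydroethidium (10 µM, 30 min, dark), then 1 h in serum-free DMEM. Fluorescence imaged by microscopy; four random fields of 50–100 cells quantified in arbitrary units.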"}, "Mus musculus [2]": {"test_system": "Mus musculus", "assay": "In vivo inhibition of COX-1 activity in carrageenan-induced Swiss mouse serum at 100 umol/kg, po pretreated for 1 hr followed by carrageenan challenge after 3 hrs by ELISA relative to control", "format": "functional", "outline": "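Male Swiss mice given oral drug (100 µmol/kg) or vehicle 1 h before intraplantar carrageenan (legend: 400 µg/paw). At 3 h, animals anaesthetised with chloral hydrate and cardiac blood taken. Serum separated (1500 rpm, 20 min) and frozen at -70 °C. COX-1, COX-2 and 5-LOX measured by specific sandwich ELISA at 450 nm. Expressed as % enzymatic activity, mean ± SEM, n=8.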"}, "SH-SY5Y [3]": {"test_system": "SH-SY5Y", "assay": "Iron chelating activity in human SH-SY5Y cells assessed as reduction in FeSO4/H2O2-induced reactive oxygen species formation at 10 to 20 uM after 30 mins by DCFH-DA probe based fluorescence assay", "format": "functional, cell-based", "outline": "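SH-SY5Y cells seeded at 3 x 10^4 cells/well and preloaded with DCFH-DA (10 µg/mL, 30 min, room temperature). Then given compound (5, 10, 20 µM) with FeSO4/H2O2 or CuSO4/H2O2 for 30 min; metal 25 µM and H2O2 100 µM per figure legend. Fluorescence read at ex 485/em 535 nm, arbitrary units. Mean ± SD of three experiments.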"}, "[4]": {"assay": "Metal chelating activity assessed as absorption maximum for compound-Cu2+ complex formation at 75 uM after 30 mins by UV-Vis spectrophotometric method (reference value: 237.2 nanometer)", "format": "functional", "outline": "(§1)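 UV-Vis spectra in ethanol of compound at 75 µM alone or after 30 min incubation with CuSO4, FeSO4, FeCl3 or ZnCl2 (150 µM). Absorption maxima recorded.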"}, "SH-SY5Y [5]": {"test_system": "SH-SY5Y", "assay": "Neuroprotective activity in human SH-SY5Y cells assessed as reduction in amyloid beta (1 to 42)-induced exocytosis at 20 uM after 4 hrs by MTT dye based microscopic method", "format": "functional, cell-based", "outline": "(§2)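 SH-SY5Y cells seeded at 3 x 10^4 cells/well, grown 24 h. Treated with compound (20 µM) plus Aβ1-42 oligomers (10 µM) for 4 h at 37 °C. Oligomers were prepared from HFIP-treated, DMSO-dissolved peptide and checked by TEM. MTT (5 mg/mL in PBS) added for 2 h. Cells inspected by light microscopy for needle-like exocytosed formazan crystals.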"}, "SH-SY5Y [6]": {"test_system": "SH-SY5Y", "assay": "Antioxidant activity in human SH-SY5Y cells assessed as increase in GSH level at 20 uM after 24 hrs by MCB probe based assay relative to control", "format": "functional", "outline": "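SH-SY5Y cells (DMEM, 10% FBS, 37 °C, 5% CO2) seeded at 2 x 10^4 cells/well and grown 24 h. Treated with 20 µM compound for 3-24 h. Then 50 µM monochlorobimane in PBS for 30 min at 37 °C. GSH fluorescence read at ex 360/em 465 nm, as % of control cells. Mean ± SD of three independent experiments.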"}, "[7]": {"assay": "Metal chelating activity assessed as absorption maximum for compound-Zn2+ complex formation at 75 uM after 30 mins by UV-Vis spectrophotometric method", "format": "functional", "outline": "as §1"}, "[8]": {"assay": "Antioxidant activity assessed as DPPH radical scavenging activity measured after 30 mins", "format": "functional", "outline": "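DPPH scavenging: compound at 12.5, 25, 50 and 100 µM in ethanol (4 mL) mixed with 1 mL of 0.5 mM DPPH in ethanol. Shaken 30 min at room temperature, absorbance read at 517 nm. % inhibition = (A control − A sample)/A control × 100. Run in triplicate; EC50 obtained by linear regression of mean values.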"}, "Cholinesterase": {"target": "Cholinesterase (Equus caballus, UniProt P81908)", "sequence (P81908 whole entry)": "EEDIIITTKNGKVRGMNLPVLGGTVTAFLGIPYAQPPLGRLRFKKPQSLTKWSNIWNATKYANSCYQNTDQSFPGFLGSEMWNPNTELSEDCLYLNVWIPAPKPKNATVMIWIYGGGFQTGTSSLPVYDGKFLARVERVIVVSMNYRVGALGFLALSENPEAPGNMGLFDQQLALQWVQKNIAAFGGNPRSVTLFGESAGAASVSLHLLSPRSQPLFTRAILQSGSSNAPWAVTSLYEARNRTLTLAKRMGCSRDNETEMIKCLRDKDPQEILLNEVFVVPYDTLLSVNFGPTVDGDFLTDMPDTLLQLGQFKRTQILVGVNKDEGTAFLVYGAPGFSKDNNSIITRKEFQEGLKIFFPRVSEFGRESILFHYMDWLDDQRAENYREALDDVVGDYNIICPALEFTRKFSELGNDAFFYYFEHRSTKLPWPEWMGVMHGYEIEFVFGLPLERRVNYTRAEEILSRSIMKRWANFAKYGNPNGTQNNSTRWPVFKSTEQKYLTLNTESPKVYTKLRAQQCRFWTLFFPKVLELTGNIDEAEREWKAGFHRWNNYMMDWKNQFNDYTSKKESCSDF", "assay": "Inhibition of equine serum BuChE using butyrylthiocholine iodide as substrate pretreated for 10 mins followed by substrate addition measured at 12 secs interval for 5 mins by Ellman's method", "outline": "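Ellman assay in 0.1 M sodium phosphate pH 7.4, enzyme 0.5 U/mL, DTNB 10 mM; concentration series preincubated 10 min before butyrylthiocholine iodide ([…]); A412 over 5 min at 12 s intervals. IC50 from fitted concentration-response curves, geometric mean of independent experiments, each in triplicate; DMSO ≤0.2% final.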"}, "Mus musculus [9]": {"test_system": "Mus musculus", "assay": "Anti-inflammatory activity in Swiss mouse assessed as reduction in carrageenan-induced paw edema at 100 umol/kg, po pretreated for 1 hr followed by carrageenan challenge after 3 hrs by plethysmometer", "format": "functional, organism-based", "outline": "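Adult male Swiss mice (22-28 g), fasted overnight, given vehicle (DMSO 2% in sterile saline) or 100 µmol/kg orally 1 h before intraplantar carrageenan. Methods give 400 µg/20 µl and n=10 per group; figure legend gives 100 µg/paw and n=8. Right hind paw volume read by plethysmometer at 1, 3 and 5 h. Reported as change in µL from basal volume, mean ± SEM.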"}, "SH-SY5Y [10]": {"test_system": "SH-SY5Y", "assay": "Antioxidant activity in human SH-SY5Y cells assessed as reduction in H2O2-induced reactive oxygen species formation measured after 24 hrs by DCFH-DA probe based fluorescence assay", "format": "functional, cell-based"}, "Acetylcholinesterase": {"target": "Acetylcholinesterase (Electrophorus electricus, UniProt O42275)", "sequence (O42275 whole entry)": "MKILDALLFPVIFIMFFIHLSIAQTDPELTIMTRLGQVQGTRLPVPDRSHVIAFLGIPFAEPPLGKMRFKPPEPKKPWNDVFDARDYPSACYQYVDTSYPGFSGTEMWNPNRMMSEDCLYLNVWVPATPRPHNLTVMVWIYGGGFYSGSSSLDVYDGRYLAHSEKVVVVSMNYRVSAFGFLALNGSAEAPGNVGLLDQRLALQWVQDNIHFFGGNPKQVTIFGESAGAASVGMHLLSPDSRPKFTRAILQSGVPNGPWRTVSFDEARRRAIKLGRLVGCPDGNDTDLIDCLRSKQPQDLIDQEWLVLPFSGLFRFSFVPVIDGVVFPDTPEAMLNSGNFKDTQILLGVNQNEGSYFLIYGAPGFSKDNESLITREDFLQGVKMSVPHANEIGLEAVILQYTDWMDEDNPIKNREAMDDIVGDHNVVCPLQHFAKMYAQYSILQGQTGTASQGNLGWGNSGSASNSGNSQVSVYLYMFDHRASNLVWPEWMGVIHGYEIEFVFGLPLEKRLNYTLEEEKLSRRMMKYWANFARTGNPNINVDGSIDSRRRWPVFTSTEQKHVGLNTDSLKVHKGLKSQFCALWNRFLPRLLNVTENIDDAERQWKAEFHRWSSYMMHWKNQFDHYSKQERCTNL", "assay": "Non-competitive inhibition of Electrophorus electricus AChE using acetylthiocholine iodide as substrate pretreated for 10 mins followed by substrate addition measured at 12 secs interval for 5 mins by Ellman's method"}, "SH-SY5Y [11]": {"test_system": "SH-SY5Y", "assay": "Neuroprotective activity in human SH-SY5Y cells assessed as reduction in amyloid beta (1 to 42)-induced early vacuole formation at 20 uM after 4 hrs by MTT dye based microscopic method", "format": "functional, cell-based", "outline": "as §2"}}, "note": "Activity calls are given as the source filed them. The calls are words filed in the database; no cut-off is given here."}
{"smiles": "COc1cc(/C=C/C(=O)OCC2CCN(Cc3ccccc3)CC2)ccc1O", "values": [{"measurement": "Activity", "setting": "SH-SY5Y [1]", "value": "Active"}, {"measurement": "inhibition in vivo at 100 µmol/kg", "setting": "Mus musculus [2]", "value": 40, "unit": "%"}, {"measurement": "Activity", "setting": "SH-SY5Y [3]", "value": "Active"}, {"measurement": "Activity", "setting": "[4]", "value": 248, "unit": "nm"}, {"measurement": "Activity", "setting": "SH-SY5Y [5]", "value": "inactive"}, {"measurement": "fold change (FC)", "setting": "SH-SY5Y [6]", "value": 1.4}, {"measurement": "Activity", "setting": "[7]", "value": "inactive"}, {"measurement": "EC50", "setting": "[8]", "value": 49.4, "unit": "µM"}, {"measurement": "IC50", "setting": "Cholinesterase", "value": 25, "unit": "µM"}, {"measurement": "Activity", "setting": "Mus musculus [9]", "value": "Active"}, {"measurement": "Activity", "setting": "SH-SY5Y [10]", "value": "Dose-dependent effect"}, {"measurement": "IC50", "setting": "SH-SY5Y [10]; Homo sapiens, SH-SY5Y, 24 h, read-out: IC50", "value": 16.9, "unit": "µM"}, {"measurement": "Ki", "setting": "Acetylcholinesterase", "value": 1.04, "unit": "µM"}, {"measurement": "Activity", "setting": "SH-SY5Y [11]", "value": "inactive"}]}
